Hits are enriched below; roughly 2.3% of the tested compounds scored in any of these assays.
TRPC6 inh: mouse TRPC6 channel inhibition | Q61143 | HEK293-TRPC6, membrane potential dye, ACh-evoked depolarization; active compounds read low | AID 2553 | B-score at 10 µM | hit rate 1.1% among 310,000;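 active = B-score under library mean minus 3 SD, initial fluorescence not abnormally high, positive integrated signal ratio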;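 note: B-score derived from integrated fluorescence ratio over the kinetic read; more negative B-score means stronger inhibition of depolarization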
Target sequence (Q61143 whole entry, looked up): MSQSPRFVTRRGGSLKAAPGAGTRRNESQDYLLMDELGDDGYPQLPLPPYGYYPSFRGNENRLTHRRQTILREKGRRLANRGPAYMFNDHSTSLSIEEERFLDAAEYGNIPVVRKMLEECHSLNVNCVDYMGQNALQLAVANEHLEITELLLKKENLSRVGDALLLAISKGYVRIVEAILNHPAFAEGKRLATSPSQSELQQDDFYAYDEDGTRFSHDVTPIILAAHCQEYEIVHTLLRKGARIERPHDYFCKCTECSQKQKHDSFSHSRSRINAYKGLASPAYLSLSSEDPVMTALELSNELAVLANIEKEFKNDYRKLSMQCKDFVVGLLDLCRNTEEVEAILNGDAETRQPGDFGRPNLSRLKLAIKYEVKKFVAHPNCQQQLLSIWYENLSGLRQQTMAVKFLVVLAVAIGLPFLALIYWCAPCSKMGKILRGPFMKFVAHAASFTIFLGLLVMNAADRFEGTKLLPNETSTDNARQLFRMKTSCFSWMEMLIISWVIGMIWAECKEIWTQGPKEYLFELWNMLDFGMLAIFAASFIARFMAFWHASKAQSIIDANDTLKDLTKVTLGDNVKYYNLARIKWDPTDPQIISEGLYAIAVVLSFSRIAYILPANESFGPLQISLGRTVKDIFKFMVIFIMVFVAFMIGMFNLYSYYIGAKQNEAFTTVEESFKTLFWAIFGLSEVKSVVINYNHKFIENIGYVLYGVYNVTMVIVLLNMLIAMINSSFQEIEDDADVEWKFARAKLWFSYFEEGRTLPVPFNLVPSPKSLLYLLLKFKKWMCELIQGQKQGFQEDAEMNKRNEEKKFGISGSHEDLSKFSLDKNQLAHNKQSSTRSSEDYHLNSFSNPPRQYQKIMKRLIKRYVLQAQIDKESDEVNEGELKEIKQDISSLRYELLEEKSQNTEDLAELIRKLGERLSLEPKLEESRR
TRPC4 act: TRPC4 (mouse) channel activation; Q9QUQ5; B-score at 10 µM; hit rate 0.49% among 310,000; HEK293 TRPC4beta/mu-opioid, Fluo4 calcium fluorescence; active compounds read high;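 active = B-score above 5 SD of library B-scores, and initial fluorescence ratio not above library mean plus 5 SD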;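 note: positive B-score marks a calcium rise read as TRPC4 activation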
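Assay system: HEK293 stable line with TRPC4beta plus mu-opioid receptor; schedule: 45 min room-temperature Fluo4 loading, 110 s read; technique: kinetic Fluo4 calcium fluorescence; evaluation: integrated baseline-normalised fluorescence ratio, converted to per-well B score; controls: buffer (low) and maximal DAMGO (high)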
TRPC6 act: activators of mouse TRPC6 channel; Q61143; HEK293-TRPC6 membrane potential dye fluorescence; active compounds read high; B-score at 10 µM; hit rate 0.13% among 310,000;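 active = B-score of the integrated fluorescence ratio above library mean plus 3 SD, and starting fluorescence ratio within library mean plus 5 SD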;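 note: higher score means more depolarization so channel activation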
TRPC4 block: blocks the mouse TRPC4 cation channel; Q9QUQ5; HEK293 TRPC4beta/mu-opioid, DAMGO-evoked Fluo4 calcium flux; active compounds read low; B-score at 10 µM; hit rate 0.39% among 300,000; AID 2247;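 active = B-score over 3 SD under the library average, no early fluorescence shift, positive overall ratio signal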
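Material: HEK293 cells with stable TRPC4beta plus mu-opioid receptor expression / Probe or stimulus: DAMGO in two steps, submaximal then maximal / Compound: single concentration per test compound / Technique: kinetic Fluo4 fluorescence imaging of calcium influx / Read-out: per-well B score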
TRPC4 potent: allosterically enhances the mouse TRPC4 cation channel; HEK293 TRPC4beta/mu-opioid, DAMGO EC20, Fluo-4 Ca2+ flux; active compounds read high; B-score at 10 µM; hit rate 0.42% among 310,000; AID 2227;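 active = B-score of calcium response area above 5 SD of library B-scores, with initial fluorescence ratio within 5 SD of library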;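 note: B-score of integrated fluorescence ratio over time as area under calcium response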
TRPC4 sel inh 2: second selectivity test of TRPC6 inhibitors: effect on mouse TRPC4; shares compounds with TRPC6 inh; HEK293 TRPC4/MOR, membrane potential dye fluorescence; channel activated by saturating DAMGO dose; inhibition, % at 10 µM; hit rate 42% among 920;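 active = compounds whose fluorescence signal differed from control wells by over 3 SD, either direction, in both duplicate plates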
TRPC4 spec: selectivity of TRPC6 inhibitors: effect on mouse TRPC4; shares compounds with TRPC6 inh; HEK293 TRPC4/mu-opioid, membrane potential fluorescence; activity change, negative = inhibition, % at 10 µM; hit rate 61% among 920;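 active = rise or fall in signal beyond 3 SD of buffer-only wells in both replicate plates, either sign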;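 note: integrated kinetic ratio of fluorescence range over baseline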
HEK293 MPD ctr 2-1: second counter-screen for TRPC6 inhibitors: parental HEK293 cells. shares compounds with TRPC6 inh. parental HEK293 membrane potential dye fluorescence; maximal acetylcholine challenge after compound addition. signal change vs control, % at 10 µM. hit rate 31% among 920;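 active = membrane potential signal moving either way by over 3 SD of the maximum-effect control, in both duplicate plates, meaning non-specific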
HEK293 MPD ctr-1: checks TRPC6 inhibitor effects in parental HEK293 cells; shares compounds with TRPC6 inh; parental HEK293 membrane potential dye fluorescence; membrane potential signal change, % at 10 µM; hit rate 60% among 920;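 active = membrane potential signal shifting up or down by more than 3 SD of buffer-only wells, on both duplicate plates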
HEK293 MPD ctr-2: checks TRPC6 modulator effects in parental HEK293 cells; AID 488924; hit rate 51% among 2,400; membrane potential dye fluorescence; membrane potential signal change, % at 10 µM; shares compounds with TRPC6 inh;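 active = membrane potential signal moves up or down beyond 5 SD from buffer-only wells, on both duplicate plates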
HEK293 MPD ctr 2-2: parental HEK293 nonspecific activity of TRPC6 modulators, second screen | shares compounds with TRPC6 inh | membrane potential dye fluorescence; after compound, maximal acetylcholine stimulation | inhibition, % at 10 µM | hit rate 14% among 2,400 | AID 488926;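 active = membrane potential signal drops by more than 5 SD from the mean control signal, in both duplicate plates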;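 note: plate controls were acetylcholine ECmax control wells for no effect and buffer only wells for full effect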
TRPC4 ctr mod: mouse TRPC4 off-target activity of TRPC6 modulators; shares compounds with TRPC6 inh; HEK293 TRPC4/mu-opioid, membrane potential fluorescence; percent change from control (negative = decrease, positive = increase), % at 10 µM; hit rate 69% among 2,400; AID 488927;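 active = membrane potential signal moved up or down beyond 5 SD of buffer control wells, in both duplicate plates, actives on both sides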;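 note: plate controls were assay buffer wells for no effect and DAMGO maximal-effect wells for full effect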
TRPC4/MOR inh 2: second selectivity test of TRPC6 modulators against mouse TRPC4; shares compounds with TRPC6 inh; HEK293 TRPC4/mu-opioid, membrane potential dye fluorescence; stimulated with maximal-effect DAMGO; inhibition, % at 10 µM; hit rate 55% among 2,400; AID 488928;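 active = drop in membrane potential signal beyond 5 SD of the control wells in both duplicate plates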;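 note: TRPC4 counter screen for TRPC6 hits run under conditions tuned for TRPC6 not TRPC4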
TRPC6 block conf: confirmation of mouse TRPC6 inhibitors; shares compounds with TRPC6 inh; inhibition, % at 10 µM; AID 488960; hit rate 43% among 3,300; HEK293-TRPC6, membrane potential dye, ACh-evoked depolarization;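 active = fluorescence ratio falls more than 5 SD below the full-stimulation control mean, in both duplicate runs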;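 note: integrated fluorescence ratio of peak minus minimum over baseline after agonist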
TRPC6 act conf: confirmation of mouse TRPC6 activators | AID 488961 | activation, % at 10 µM | HEK293-TRPC6 membrane potential dye fluorescence, FDSS | hit rate 11% among 2,800 | shares compounds with TRPC6 inh;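 active = ratio signal rise beyond 5 SD above unstimulated control wells' mean, seen in both duplicate runs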;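 note: plate controls were buffer EC0 wells for no effect and acetylcholine ECmax response for full effect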
Numbers without * were called inactive.

For CCN1CCN(C(=O)Cc2ccccc2OC)CC1 the results were TRPC6 inh inactive, TRPC4 act 79*, TRPC6 act inactive, TRPC4 block inactive and TRPC4 potent inactive.
COc1cc2c(cc1OC)-c1c(OC)c(OC)cc3c1C(C2)N(C)CC3 (stereo not given) was read as TRPC6 inh -5.43*, TRPC4 act inactive, TRPC6 act inactive, TRPC4 block inactive, TRPC4 potent inactive, HEK293 MPD ctr-2 -234.5%*, HEK293 MPD ctr 2-2 inactive, TRPC4 ctr mod -44.5%*, TRPC4/MOR inh 2 51.0%*, TRPC6 block conf 53.0%* and TRPC6 act conf inactive.
`Clc1ccc2[nH]c3c(c2c1)CCNC3` gave TRPC6 inh -5.3*, TRPC4 act inactive, TRPC6 act inactive, TRPC4 block inactive, TRPC4 potent inactive, HEK293 MPD ctr-2 inactive, HEK293 MPD ctr 2-2 inactive, TRPC4 ctr mod inactive, TRPC4/MOR inh 2 35.0%*, TRPC6 block conf inactive and TRPC6 act conf inactive.
For COc1cc2c(cc1O)C[C@H]1NCCc3cc4c(c-2c31)OCO4 the results were TRPC6 inh -9.05*, TRPC4 act inactive, TRPC6 act inactive, TRPC4 block inactive, TRPC4 potent inactive, TRPC4 sel inh 2 70.5%*, TRPC4 spec -27.7%*, HEK293 MPD ctr 2-1 inactive, HEK293 MPD ctr-1 -398.5%*, TRPC6 block conf 52.5%* and TRPC6 act conf inactive.
For C[N+](C)(N)CCOC(=O)C(O)(c1ccccc1)C1CCCCC1 (stereo not given) the results were TRPC6 inh -9.56*, TRPC4 act inactive, TRPC6 act inactive, TRPC4 block inactive, TRPC4 potent inactive, TRPC4 sel inh 2 inactive, TRPC4 spec inactive, HEK293 MPD ctr 2-1 -39.0%*, HEK293 MPD ctr-1 inactive, TRPC6 block conf 89.0%* and TRPC6 act conf inactive.
Screening CCOC(=O)C1=C(N)Oc2cc(C)oc(=O)c2C12C(=O)N1c3c(cc(OC)cc32)C(C)=CC1(C)C (stereo not given) returned TRPC6 inh inactive, TRPC4 act inactive, TRPC6 act inactive, TRPC4 block inactive and TRPC4 potent inactive.
For C[C@H]1OC[C@@H](C[N+](C)(C)C)O1 the results were TRPC6 inh -6.71*, TRPC4 act 88*, TRPC6 act inactive, TRPC4 block inactive, TRPC4 potent inactive, TRPC4 sel inh 2 inactive, TRPC4 spec 34.0%*, HEK293 MPD ctr 2-1 inactive, HEK293 MPD ctr-1 4.8%* and TRPC6 block conf 70.1%*.
`CC(=O)Nc1ccc(C(c2c(O)c3ccccc3oc2=O)c2c(C)n(C)n(-c3ccccc3)c2=O)cc1` (stereo not given) gave TRPC6 inh inactive, TRPC4 act inactive, TRPC6 act inactive, TRPC4 block inactive and TRPC4 potent inactive.
Screening COc1cc(CN2CCCC(C(=O)c3sccc3C)C2)cc(OC)c1O (stereo not given) returned TRPC6 inh inactive, TRPC4 act inactive, TRPC6 act inactive, TRPC4 block inactive and TRPC4 potent inactive.
Cc1ccc(C2CC3CCC(C2)N3Cc2ccccc2F)cc1 (stereo not given) was read as TRPC6 inh inactive, TRPC4 act inactive, TRPC6 act 13.4*, TRPC4 block inactive, TRPC4 potent inactive, HEK293 MPD ctr-2 127.0%*, HEK293 MPD ctr 2-2 inactive, TRPC4 ctr mod 49.0%*, TRPC4/MOR inh 2 42.5%*, TRPC6 block conf inactive and TRPC6 act conf 57.5%*.
`CCCc1nc2ccccc2c(=O)n1-c1ccc(OC)cc1` gave TRPC6 inh inactive, TRPC4 act inactive, TRPC6 act inactive, TRPC4 block inactive and TRPC4 potent inactive.
CC[N+](CC)(CC)CCCOC(=O)C(O)(c1ccccc1)C1CCCCC1 (stereo not given) was read as TRPC6 inh -11.8*, TRPC4 act inactive, TRPC6 act inactive, TRPC4 block inactive, TRPC4 potent inactive, TRPC4 sel inh 2 inactive, TRPC4 spec inactive, HEK293 MPD ctr 2-1 -39.5%*, HEK293 MPD ctr-1 inactive, TRPC6 block conf 97.4%* and TRPC6 act conf inactive.
`Cc1cc(C)c2c(ccc3cccc[n+]32)c1` gave TRPC6 inh -7.62*, TRPC4 act inactive, TRPC6 act inactive, TRPC4 block inactive, TRPC4 potent inactive, HEK293 MPD ctr-2 -260.0%*, HEK293 MPD ctr 2-2 96.0%*, TRPC4 ctr mod -39.5%*, TRPC4/MOR inh 2 59.5%*, TRPC6 block conf 69.0%* and TRPC6 act conf inactive.
Screening FC(F)(F)c1cccc(-n2nnnc2C2(N3CCOCC3)CCCCC2)c1 returned TRPC6 inh inactive, TRPC4 act inactive, TRPC6 act inactive, TRPC4 block inactive and TRPC4 potent inactive.
For CCCCc1nc(N2CCNCC2)c(C#N)c2c1CSC(C)(C)C2 the results were TRPC6 inh -7.79*, TRPC4 act inactive, TRPC6 act inactive, TRPC4 block inactive, TRPC4 potent inactive, TRPC4 sel inh 2 44.5%*, TRPC4 spec inactive, HEK293 MPD ctr 2-1 inactive, HEK293 MPD ctr-1 0.9%*, TRPC6 block conf inactive and TRPC6 act conf inactive.
`Fc1cccc(CN2CCN(c3ccc(Cl)cc3)CC2)c1` gave TRPC6 inh -7.07*, TRPC4 act inactive, TRPC6 act inactive, TRPC4 block inactive, TRPC4 potent inactive, TRPC4 sel inh 2 inactive, TRPC4 spec inactive, HEK293 MPD ctr 2-1 inactive, HEK293 MPD ctr-1 inactive, TRPC6 block conf inactive and TRPC6 act conf inactive.
COc1ccccc1CC(=O)N1CCN(CCc2ccccc2)CC1 was read as TRPC6 inh inactive, TRPC4 act 119*, TRPC6 act inactive, TRPC4 block inactive and TRPC4 potent inactive.
